“Also recorded” adds a separate entry of the source. Counter-ions that a name gives are not always drawn. Like-named read-outs stand apart in the source and are kept apart here.
Tests used:
[1] = Kinetic UV-vis decomposition in the presence of glutathione; assay type: physicochemical; conditions: PBS pH 7.4 + 2-fold GSH, room temperature
GAPDH [2] = molecular target: T1, GAPDH (Oryctolagus cuniculus, UniProt P46406); test: Reversibility of GAPDH inhibition by DTT; assay type: biochemical; conditions: GAPDH incubated with compound 1 hr, then DTT (10 mM) 1 hr
T1 sequence (P46406 whole entry): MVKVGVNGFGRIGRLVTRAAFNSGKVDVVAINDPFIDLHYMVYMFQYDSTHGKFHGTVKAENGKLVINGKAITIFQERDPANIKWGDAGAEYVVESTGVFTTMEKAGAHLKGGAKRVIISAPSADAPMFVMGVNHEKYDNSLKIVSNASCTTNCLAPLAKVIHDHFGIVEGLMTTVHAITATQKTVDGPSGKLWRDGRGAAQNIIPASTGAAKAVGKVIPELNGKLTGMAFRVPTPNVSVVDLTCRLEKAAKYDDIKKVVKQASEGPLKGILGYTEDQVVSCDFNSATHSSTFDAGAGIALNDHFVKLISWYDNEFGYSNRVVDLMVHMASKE

[3] = assay type: physicochemical; conditions: for k (min^−1) in 1:1 MeOH : 0.1 N NaOH / k (min^−1) in 1:1 MeOH : PBS / t1/2 (min) in 1:1 MeOH : 0.1 N NaOH: decomposition; for k (min^−1) in 1:1 MeOH : PBS: 1:1 MeOH:PBS (100 mM, pH 7.4), room temperature
In short: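 The test compound in MeOH (1 mL) was mixed with 1 mL of 100 mM PBS pH 7.4 or 0.1 M NaOH in a sealed cuvette at rt. Loss of absorbance at 667 nm was read every 15 min for 10 h. Rate constants and half-lives came from the exponential decay.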

GAPDH [4] = molecular target: T1, GAPDH; conditions: HPLC-HRMS, cited from earlier work; for Products, GAPDH tryptic peptide V233-R246: comparison/previous work
[5] = PBS buffer, pH = 7.6; cited from earlier work
[6] = tested on: human platelet aggregation induced by ADP; test: Platelet aggregation inhibition; assay type: cell-based; conditions: PRP, ADP 5 μM
In short: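 Human PRP came from blood spun at 100 g for 10 min, and PPP from PRP spun at 4500 g for 10 min. PRP or PPP plus CaCl₂ (2 mM) went into wells. The test compound (100, 75, 50, 10 µM) was added for 20 min at rt, then ADP 5 µM. Light transmission was read every 20 s with double-orbital agitation and normalised to PPP = 100% and PRP = 0%.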

[7] = tested on: porcine liver esterase (PLE); test: Kinetic UV-vis decomposition in the presence of porcine liver esterase; assay type: in vitro ADME; conditions: PBS buffer (3 % DMF) + PLE
[8] = tested on: human platelet activation induced by (ADP); test: Platelet activation inhibition; assay type: cell-based; conditions: for platelet activation inhibition: PRP, ADP 5 μM
GAPDH [9] = molecular target: T1, GAPDH; test: HPLC-HRMS assay of GAPDH modification; assay type: biochemical; conditions: incubated 1 hr rt, tryptic digestion
In short: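 Lyophilised GAPDH dissolved in 100 mM PBS pH 7.4, concentration set by A280 (ε 14600 M⁻¹cm⁻¹). Protein 100 µM final with test compound 1 mM final (added from MeOH stock) in water, 1 h rt. Trypsin digest (20:1 ratio) at 37 °C for 17 h, then diluted to 10 µM peptide. C18 LC with 0.1% formic acid water/MeOH gradient (5–95% over 10 min). Orbitrap HRMS, positive ESI. No-compound control.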

[10] = 1:1 MeOH:phosphate buffered saline, pH 7.4

Compound | k (min^−1) in PBS + 2-fold GSH [1] [min⁻¹] | t1/2 (min) in PBS + 2-fold GSH [1] [min] | % of GAPDH activity restored by the addition of DTT (GAPDH [2]) [%] | half-life at 30 mM [3, 10] [h] | k (min^−1) in 1:1 MeOH : PBS [3] [min⁻¹] | Products, GAPDH tryptic peptide V233-R246 (GAPDH [4]) | further results
CC(=O)OC1(N=O)CCOCC1 [Compound 4, 4-Nitrosotetrahydro-2H-pyran-4-yl acetate] | 0.011 | 65 | 22 | 13 | 0.00089 |  | half-life at 30 mM ([3]; 1:1 MeOH:0.1 N NaOH): 0.2 h; k (min^−1) in 1:1 MeOH : 0.1 N NaOH ([3]; 1:1 MeOH:0.1 N NaOH): 0.057 min⁻¹
O=NC1(OC(=O)C(F)(F)F)CCCCC1 [Compound 2, 1-nitrosocyclohexyl trifluoroacetate] |  |  |  |  |  | sulfinamide as a major product and sulfinic acid as a minor product | t1/2 of HNO release [5]: 121 milliseconds (ms)
CC(C)(C)C(=O)OC1(N=O)CCOCC1 [Compound 5, 4-Nitrosotetrahydro-2H-pyran-4-yl pivalate] | 0.007 | 99 |  | 31.7 | 0.00036 |  | half-life at 30 mM ([3]; 1:1 MeOH:0.1 N NaOH): 31.2 h; k (min^−1) in 1:1 MeOH : 0.1 N NaOH ([3]; 1:1 MeOH:0.1 N NaOH): 0.00037 min⁻¹
CC(=O)OC1(N=O)CCCCC1 [Compound 1, 1-nitrosocyclohexyl acetate] |  |  |  |  |  | sulfinic acid as a major product | 
O=NC1(OC(=O)C(Cl)(Cl)Cl)CCOCC1 [Compound 6, 4-Nitrosotetrahydro-2H-pyran-4-yl 2,2,2-trichloroacetate] | 0.173 | 4 | 19 | 0.833 | 0.014 |  | t1/2 (min) in 1:1 MeOH : 0.1 N NaOH ([3]; 1:1 MeOH:0.1 N NaOH): decompose immediately and Fast; inhibition of platelet aggregation ([6]; 10 μM, compared with positive control (PRP + ADP)): no effect; inhibition of platelet aggregation ([6]; 100 μM, 20 min incubation rt): Complete inhibition; inhibition of platelet aggregation ([6]; 50 and 75 μM): intermediate activities; decomposition rate constant k with PLE [7]: 0.087 min⁻¹; platelet activation inhibition ([8]; 1 μM): lower activity; inhibition of expression of the activated marker (CD62P) ([8]; 10 μM, PRP incubated with ADP (2 μM)): 83%; platelet activation inhibition ([8]; 100, 75, 50, and 10 μM): potent and similar effect; Products, GAPDH tryptic peptide I144-K160 (GAPDH [9]): Internal disulfide; RSSR; Products, GAPDH tryptic peptide V233-R246 (GAPDH [9]): Sulfinamide; RSONH2; also recorded: Sulfinic acid; RSOOH
[Na+].[Na+].[O-][N+]([O-])=NO [AS, Angeli’s salt (Na2N2O3, AS)] |  |  |  |  |  | sulfinamide as a major product and sulfinic acid as a minor product; also recorded: Sulfinamide; RSONH2; also recorded: Sulfinic acid; RSOOH | Products, GAPDH tryptic peptide I144-K160 (GAPDH [4]; comparison): Internal disulfide; RSSR
CC(Cl)(Cl)C(=O)OC1(N=O)CCOCC1 [Compound 7, 4-Nitrosotetrahydro-2H-pyran-4-yl 2,2-dichloropropanoate] | 0.0578 | 12 | 9 | 2 | 0.0058 |  | t1/2 (min) in 1:1 MeOH : 0.1 N NaOH ([3]; 1:1 MeOH:0.1 N NaOH): decompose immediately and Fast; decomposition rate constant k with PLE [7]: 0.03 min⁻¹; Products, GAPDH tryptic peptide I144-K160 (GAPDH [9]): Internal disulfide; RSSR; Products, GAPDH tryptic peptide V233-R246 (GAPDH [9]): Sulfinamide; RSONH2; also recorded: Sulfinic acid; RSOOH

From publication PMC4554820 (Bioorganic & medicinal chemistry, 2015)
